Assay [1] is described as follows: Her2 expression decrease, cell viability multiplex – SKBR3 breast tumor cells, AlphaScreen, ATP viability, primary screen (AID 461;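 active = Her2 level under about 52% in both replicate screens, with viability over 70% of control, limit read from the data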;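 for Her2 level: lower value means less Her2 protein in the cells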;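 for viability: percent of carrier control wells set as 100% viability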). As to conditions: SKBR3 Her2 protein level, 18-24 h, measured here: SKBR3 viability, ATP luminescence, at 10 µM. On the technique in general: Bead proximity is the source of the signal in Alpha formats.
Assay [2] has as its target Receptor tyrosine-protein kinase erbB-2 (Homo sapiens) (UniProt P04626). Described as above. The conditions noted are these: 18-24 h, at 10 µM, stronger effect = lower value.
Assay [3] can be described thus: reduced viability of SK-BR-3 breast cancer cells – cell-based, 24 h, human, pilot screen (AID 572;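 active = viability at or below 10% of carrier control in both of two separate runs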;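 note: compound exposure lasted between 18 and 24 h rather than exactly 24 h; 100% = carrier-treated control wells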). As to conditions: SK-BR-3 viability, CellTiter-Glo luminescence, at 10 µM, stronger effect = lower value. On the technique in general: In ATP-based viability assays light output follows the ATP content of the culture.
A short description of assay [4]: HUVEC growth inhibition – cell-based, human, primary screen (AID 575;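 active = viability at or below 30% in both replicate assays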;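 note: 100% = median of untreated cell wells with 0.1% DMSO on each plate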). As to conditions: HUVEC proliferation, CellTiter-Glo luminescence, 72 h; at 10 µM; stronger effect = lower value. The procedure, abridged: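 System – primary HUVEC, no more than 12 passages · Medium – Low-serum (2% FBS) EBM, supplemented · Times – 72 h exposure, 37 °C, 5% CO2, 30 min RT equilibration · Measured by – luminescent ATP assay · Read-out – % viability relative to median vehicle-well signal on each plate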

Assay [5] can be described thus: H69AR cell proliferation blockers – human, duplicate replicates, primary screen (AID 580;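 active = viability at or under a set limit in both replicates, limit being median viability minus 3 SD, cut at about 48% in these data, passing the limit was not always enough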;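 note: 100% = mean luminescence of untreated wells and 0% = no signal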). As to conditions: H69AR lung tumor cells viability, ATP luminescence, 72 h; at 10 µM; stronger effect = lower value.
Assay [6] can be described thus: MRP1 drug-resistance reversers in H69AR cells – cell-based, doxorubicin co-treatment, pilot screen (AID 601). The conditions noted are these: CellTiter-Glo, 72 h, at 10 µM; for differential viability (reversal): stronger effect = higher value.
Assay [7] in a line: yeast transport mutant growth inhibition pilot in 384-well plates, post-Golgi transport modulator project (AID 636; in the data active = inhibition above about 31%). As to conditions: absorbance 615 nm, about 18 h, stronger effect = higher value.
A short description of assay [8]: growth suppression of yeast trafficking mutant, preliminary HTS, modulators of trafficking downstream of Golgi apparatus project, 1536-format plate, OD 615 nm (AID 637; in the data active = inhibition above about 30%). The conditions noted are these: yeast transport mutant growth, absorbance 615 nm, 18 h; stronger effect = higher value.
Where [9] appears, read: H69AR cells + 2 uM doxorubicin, measured here: viability with 2 uM doxorubicin, stronger effect = lower value.
Where [10] appears, read: H69AR cells, compound alone cytotoxicity.

From PubChem BioAssay come the findings set out here.

Calls of active or inactive are those of the source.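 Rule for the calls, unless noted: active = viability loss from added drug above about 55%, and viability with drug at most 40%, in both replicates (limit read from the data, passing the limit was not always enough); inconclusive = both conditions met in only one replicate; inactive = neither replicate meets both conditions.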

Chain of Receptor tyrosine-protein kinase erbB-2 (Homo sapiens) (P04626 whole entry, looked up): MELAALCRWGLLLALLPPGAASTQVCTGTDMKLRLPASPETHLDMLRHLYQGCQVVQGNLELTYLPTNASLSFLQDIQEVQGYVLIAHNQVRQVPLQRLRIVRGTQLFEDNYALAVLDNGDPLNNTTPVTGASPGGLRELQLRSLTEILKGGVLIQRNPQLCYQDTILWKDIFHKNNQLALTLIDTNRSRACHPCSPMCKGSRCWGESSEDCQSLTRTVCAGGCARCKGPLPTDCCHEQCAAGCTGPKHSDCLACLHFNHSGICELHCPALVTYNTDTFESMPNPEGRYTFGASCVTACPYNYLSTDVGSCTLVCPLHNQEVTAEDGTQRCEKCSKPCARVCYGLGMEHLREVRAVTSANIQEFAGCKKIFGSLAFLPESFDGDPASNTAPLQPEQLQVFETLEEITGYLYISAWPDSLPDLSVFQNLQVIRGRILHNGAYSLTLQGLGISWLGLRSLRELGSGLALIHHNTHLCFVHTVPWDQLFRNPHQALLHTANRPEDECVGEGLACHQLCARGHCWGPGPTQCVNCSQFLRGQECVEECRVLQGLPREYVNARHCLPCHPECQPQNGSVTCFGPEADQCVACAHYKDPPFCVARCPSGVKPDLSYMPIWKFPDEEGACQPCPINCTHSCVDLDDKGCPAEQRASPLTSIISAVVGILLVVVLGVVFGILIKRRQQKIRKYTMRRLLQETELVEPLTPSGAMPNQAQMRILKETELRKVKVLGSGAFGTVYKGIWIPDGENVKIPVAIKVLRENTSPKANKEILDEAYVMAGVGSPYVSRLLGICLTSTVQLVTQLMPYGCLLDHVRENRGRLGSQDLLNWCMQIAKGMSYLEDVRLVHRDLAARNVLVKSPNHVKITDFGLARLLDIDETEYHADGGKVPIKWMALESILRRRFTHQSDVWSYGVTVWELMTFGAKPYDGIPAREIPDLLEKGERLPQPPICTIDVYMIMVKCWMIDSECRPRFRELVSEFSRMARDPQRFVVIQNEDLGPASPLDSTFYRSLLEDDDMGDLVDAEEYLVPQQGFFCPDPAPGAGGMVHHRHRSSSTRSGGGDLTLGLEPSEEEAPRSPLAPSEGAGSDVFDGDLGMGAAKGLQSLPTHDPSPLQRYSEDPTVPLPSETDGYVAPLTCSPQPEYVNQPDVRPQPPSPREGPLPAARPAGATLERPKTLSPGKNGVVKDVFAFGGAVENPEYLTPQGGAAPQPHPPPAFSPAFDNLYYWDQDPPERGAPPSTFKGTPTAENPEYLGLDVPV

As for `Fc1ccc(-c2nnc(CN3CCN(c4ncc(C(F)(F)F)cc4Cl)CC3)o2)cc1`, the viability (as a rule, a read-out of living cells in per cent, often relative to untreated cells) in assay [1] is 104%; in assay [3] it was 104% (inactive); in assay [4], 63.4% (inactive); in assay [5], 90.5% (inactive); in assay [6] (setting [9]), 91.3%; in assay [6] (setting [10]), 90.5%. Moreover, the Her2 level in assay [2] was 87% (inactive). Also, in assay [6] (H69AR cells + 2 uM doxorubicin), the differential viability (reversal) is -0.76% (inactive). Also, the inhibition (usually the relative decrease from the control value, in per cent) in assay [7] is -1.43% (inactive); in assay [8], 3.61% (inactive).
For the molecule `COc1ccc(N2C(=O)C3C4C=CC(C4)C3C2=O)nn1` (stereo not given), the viability was 104% in assay [1]; 104% (inactive) in assay [3]; 99.6% (inactive) in assay [4]; 99.2% (inactive) in assay [5]; 81.8% in assay [6] (setting [9]); 99.2% in assay [6] (setting [10]). Further, the Her2 level in assay [2] is 106% (inactive). In addition, in assay [6] (H69AR cells + 2 uM doxorubicin), the differential viability (reversal) was 17.4% (inactive). For the same molecule, the values for the inhibition in assay [7] and in assay [8] were -0.91% (inactive) and -4.59% (inactive), respectively.
Take `C/C(N)=C(/C#N)C(=O)COC(=O)c1cc(S(=O)(=O)N2CCCCC2)ccc1C`: the viability was 88.5% in assay [1]; 88.5% (inactive) in assay [3]; 82.2% (inactive) in assay [4]; 95.8% (inactive) in assay [5]; 94.8% in assay [6] (setting [9]); 95.8% in assay [6] (setting [10]). In addition, in assay [2], the Her2 level was 79.5% (inactive). Moreover, the differential viability (reversal) in assay [6] (H69AR cells + 2 uM doxorubicin) is 0.98% (inactive). In addition, the results for the inhibition in assay [7] and in assay [8] were 0.38% (inactive) and -3.83% (inactive), respectively.
Take `O=C1c2cccnc2C(O)N1Cc1ccc(F)cc1` (stereo not given): the viability in assay [1] is 104%; in assay [3], 104% (inactive); in assay [4], 88.8% (inactive); in assay [5], 102% (inactive); in assay [6] (setting [9]) it was 97.7%; in assay [6] (setting [10]), 102%. Moreover, the Her2 level in assay [2] is 88% (inactive). Also, in assay [6] (H69AR cells + 2 uM doxorubicin), the differential viability (reversal) is 3.87% (inactive). Further, the inhibition in assay [7] was -4.53% (inactive); in assay [8] it was 2.95% (inactive).
Take `COc1ccc(-c2nc(SC)n(S(=O)(=O)c3ccccc3)n2)cc1`: the viability in assay [1] is 80%; in assay [3] it was 80% (inactive); in assay [4], 86.1% (inactive); in assay [5], 98.1% (inactive); in assay [6] (setting [9]), 80.6%; in assay [6] (setting [10]) it was 98.1%. Besides, in assay [2], the Her2 level is 114% (inactive). Further, the differential viability (reversal) in assay [6] (H69AR cells + 2 uM doxorubicin) is 17.5% (inactive). In addition, the inhibition is 1.73% (inactive) in assay [7] and -10.8% (inactive) in assay [8].
For the molecule `O=C(COC(=O)c1ccco1)NCc1cccs1`, the viability is 112% in assay [1]; 112% (inactive) in assay [3]; 98.9% (inactive) in assay [4]; 106% (inactive) in assay [5]; 95.3% in assay [6] (setting [9]); 106% in assay [6] (setting [10]). Moreover, the Her2 level in assay [2] is 97.5% (inactive). Besides, the differential viability (reversal) in assay [6] (H69AR cells + 2 uM doxorubicin) is 10.7% (inactive). Besides, the values for the inhibition in assay [7] and in assay [8] were -7.76% (inactive) and 0% (inactive), respectively.
`CCCCCCNS(=O)(=O)c1ccc(Cl)s1`: the viability in assay [1] is 85%; in assay [3], 85% (inactive); in assay [4], 81.9% (inactive); in assay [5], 89.1% (inactive); in assay [6] (setting [9]), 87.8%; in assay [6] (setting [10]), 89.1%. In addition, the Her2 level in assay [2] is 86.5% (inactive). Moreover, the differential viability (reversal) in assay [6] (H69AR cells + 2 uM doxorubicin) was 1.29% (inactive). The inhibition in assay [7] is -4.4% (inactive); in assay [8], 22.9% (inactive).
With `Cc1cc(C)cc(-n2ccnc2SCC(=O)Nc2ccc3c(c2)OCCO3)c1`, the viability in assay [1] is 119%; in assay [3], 119% (inactive); in assay [4], 90.7% (inactive); in assay [5], 99.3% (inactive); in assay [6] (setting [9]) it was 91.2%; in assay [6] (setting [10]) it was 99.3%. Besides, the Her2 level in assay [2] was 93.5% (inactive). Also, the differential viability (reversal) in assay [6] (H69AR cells + 2 uM doxorubicin) was 8.09% (inactive). The inhibition is -6.05% (inactive) in assay [7] and -0.91% (inactive) in assay [8].
On to `Nn1cc(-c2ccccc2)nc1SCC(=O)N1CCN(S(=O)(=O)c2ccccc2)CC1`, for which the viability in assay [1] is 77%; in assay [3], 77% (inactive); in assay [4] it was 90.5% (inactive); in assay [5] it was 101% (inactive); in assay [6] (setting [9]), 102%; in assay [6] (setting [10]), 101%. Moreover, in assay [2], the Her2 level was 96% (inactive). For the same molecule, the differential viability (reversal) in assay [6] (H69AR cells + 2 uM doxorubicin) was -0.4% (inactive). For the same molecule, the figures for the inhibition in assay [7] and in assay [8] were 0.91% (inactive) and -6.56% (inactive), respectively.
`O=C1NCC(COCc2ccccc2)O1` (stereo not given): the viability in assay [1] was 110%; in assay [3], 110% (inactive); in assay [4], 103% (inactive); in assay [5], 108% (inactive); in assay [6] (setting [9]) it was 89.4%; in assay [6] (setting [10]), 108%. The Her2 level in assay [2] was 96% (inactive). In addition, the differential viability (reversal) in assay [6] (H69AR cells + 2 uM doxorubicin) is 18.5% (inactive). Further, the inhibition in assay [7] is -5.6% (inactive); in assay [8], 0% (inactive).
As for `Cc1cc(C)nc(NS(=O)(=O)c2ccc(NC(=O)Cn3c(=O)oc4ccccc43)cc2)n1`, the viability was 89.5% in assay [1]; 89.5% (inactive) in assay [3]; 89% (inactive) in assay [4]; 86.7% (inactive) in assay [5]; 84.2% in assay [6] (setting [9]); 86.7% in assay [6] (setting [10]). In assay [2], the Her2 level is 101% (inactive). For the same molecule, the differential viability (reversal) in assay [6] (H69AR cells + 2 uM doxorubicin) was 2.6% (inactive). The values for the inhibition in assay [7] and in assay [8] were -0.9% (inactive) and 2% (inactive), respectively.
Consider `Cc1oc(-c2ccccc2F)nc1CS(=O)(=O)CC(=O)N1CCCCCC1`, for which the viability in assay [1] is 99%; in assay [3] it was 99% (inactive); in assay [4], 101% (inactive); in assay [5], 100% (inactive); in assay [6] (setting [9]), 87.1%; in assay [6] (setting [10]), 100%. Also, the Her2 level in assay [2] was 108% (inactive). Also, the differential viability (reversal) in assay [6] (H69AR cells + 2 uM doxorubicin) is 13.4% (inactive). Besides, the inhibition is 1.07% (inactive) in assay [7] and -3.28% (inactive) in assay [8].
Consider `COc1cccc(C2CC(c3ccccc3)n3ncnc3N2)c1` (stereo not given), for which the viability is 87% in assay [1]; 87% (inactive) in assay [3]; 93.5% (inactive) in assay [4]; 90.2% (inactive) in assay [5]; 80% in assay [6] (setting [9]); 90.2% in assay [6] (setting [10]). In addition, the Her2 level in assay [2] is 112% (inactive). Besides, the differential viability (reversal) in assay [6] (H69AR cells + 2 uM doxorubicin) was 10.2% (inactive). For the same molecule, the inhibition is 2.82% (inactive) in assay [7] and 3.67% (inactive) in assay [8].
In the case of `CCC(C)NC(=O)CSC1=Nc2ccccc2C2=NC(CC(=O)NCc3ccccc3)C(=O)N12` (stereo not given), the viability is 96.5% in assay [1]; 96.5% (inactive) in assay [3]; 85.7% (inactive) in assay [4]; 107% (inactive) in assay [5]; 94.2% in assay [6] (setting [9]); 107% in assay [6] (setting [10]). The Her2 level in assay [2] is 88% (inactive). Also, the differential viability (reversal) in assay [6] (H69AR cells + 2 uM doxorubicin) is 13.1% (inactive). Also, the inhibition was -3.03% (inactive) in assay [7] and -3.02% (inactive) in assay [8].
`O=C1NC(=O)C2(CCC(C(=O)O)C2)N1` (stereo not given): the viability is 93.5% in assay [1]; 93.5% (inactive) in assay [3]; 96.4% (inactive) in assay [4]; 94.2% (inactive) in assay [5]; 94.5% in assay [6] (setting [9]); 94.2% in assay [6] (setting [10]). Also, the Her2 level in assay [2] is 84% (inactive). Also, in assay [6] (H69AR cells + 2 uM doxorubicin), the differential viability (reversal) is -0.33% (inactive). In addition, the figures for the inhibition in assay [7] and in assay [8] were -5.73% (inactive) and 2.46% (inactive), respectively.
